Rce1 inhib = blocks yeast Ras-converting enzyme; Q03530; calls only; 290,000 compounds, 0.27% hits; yeast membranes, quenched prenylated peptide cleavage fluorescence;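 active = fall in fluorescence gain of 50% or more versus controls, with final raw signal at or below 3038400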;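 also: plate controls were neutral control wells for no effect and wells lacking membranes for full effect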
TAAR1 ag = human TAAR1 agonism. activation, % at 3 µM. 360,000 compounds, 0.99% hits. AID 624467. Q96RJ0. CHO RD-HGA16 TAAR1, Fluo-8 calcium fluorescence; vehicle wells 0%, saturating PEA agonist 100%;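 active = activation above the mean activation of all test compounds in the run plus 3 SD, cut at about 38% in these data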
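Assay system – CHO-derived RD-HGA16 cells with stable Gα16 and human TAAR1 · Compound dosing – one-point dosing at 3 µM (nominal) · Incubation – 17-24 h seeding, 75 min 37 °C dye, 30 min RT · Measured by – kinetic Fluo-8 calcium fluorescence · Control set – DMSO vehicle as 0%, PEA at EC100 as 100% · Repeats – single well for each compound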
VLA-4 inh = inhibition in a human VLA-4 binding assay; inhibition, % (about 7 µM as worked out from the volumes in the protocol); P13612; VLA-4 expressing cells, ligand binding flow cytometry; 330,000 compounds, 0.2% hits; in the data active = inhibition above about 50%
Platelet DG rel = platelet dense granule release activity; inhibition, %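 (compounds screened at 7.5 µM in platelet-rich plasma)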; human platelet-rich plasma, SFLLRN dense granule ATP release, luminescence; 300,000 compounds, 0.22% hits;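 active = mean replicate score, as percent of positive control, at or above 50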
TAAR1 antagonist = antagonists of human TAAR1; inhibition, % at 3 µM; 360,000 compounds, 1.5% hits; CHO RD-HGA16 TAAR1, Fluo-8 calcium fluorescence, antagonist;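 active = inhibition above a per-plate cutoff, the mean inhibition of test compounds on that plate plus 3 SD, cut at about 49% in these data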;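 also: 0% = DMSO plus EC80 beta-PEA response and 100% = DMSO alone without agonist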
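Test system – hTAAR1-expressing CHO RD-HGA16 cells, Gα16-coupled · Also added – β-PEA at EC80 concentration, post-compound challenge · Compound – 3 µM, single point · Incubation – dye loading 75 min at 37 °C, then 30 min room temperature · Measured by – Fluo-8 intracellular calcium dye fluorescence, real-time kinetic reads · Benchmarks – vehicle and agonist controls · Replicates – singlicate, one well per test compound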
Numbers without * were called inactive; i = inactive; . = no result given; + = active, no number. Only some compounds are listed: those with a hit (about 2.6% of all), similar ones and a draw of the others.

SMILES	Rce1 inhib	TAAR1 ag	VLA-4 inh	Platelet DG rel	TAAR1 antagonist
CC(C)CCNc1ncnc2c1nnn2Cc1ccccc1Cl	i	40.1*	2.6	-3.7	20.9
O=S(=O)(Nc1ncccn1)c1ccc(NC(=S)NCc2cccnc2)cc1	i	9.4	15.1	-7.6	5.5
COCCCNC(=O)CSc1nc2ccccc2c(=O)n1CCc1ccc(S(N)(=O)=O)cc1	i	9.9	10.1	-0.5	57.1*
O=C(C(Cc1ccccc1)n1cccc1)N1CCN(c2ncccn2)CC1 (centres undefined)	i	3.3	0.0	50.2*	-12.7
COC(=O)[C@@]1(Sc2ccc(C)cc2)CC(=O)N(C(=O)c2ccccc2)[C@@H]1c1ccccc1	.	0.2	.	.	24.4
COc1ccc(CN2C(=O)c3cccnc3C2=O)cc1S(=O)(=O)N1CCCCC1C (centres undefined)	i	2.1	8.2	5.8	15.2
O=C(c1ccc(Cl)cc1)C1CCCN(Cc2cnn(-c3ccccc3)c2)C1 (centres undefined)	i	12.0	-27.5	1.9	-1.3
COC(=O)c1cccc(C(=O)N2CCCC(C(=O)c3ccccc3OC)C2)c1 (centres undefined)	i	-0.5	-6.4	-7.3	-3.3
Cc1cc(Cl)ccc1OCC(=O)OCC(=O)Nc1ccc(F)c([N+](=O)[O-])c1	.	1.1	8.9	.	34.3
O=C(C(=O)N1CCC(CNS(=O)(=O)c2ccc(C(F)(F)F)cc2)CC1)c1cc2ccccc2o1	.	3.1	.	.	-9.8
Cc1ccc(NS(=O)(=O)c2ccc(C(=O)N3CCC3)cc2)cc1	i	11.8	2.8	-5.1	-17.7
Clc1ccc2nc(-c3cccc(SC4CCCCC4)c3)c(NCc3ccccc3)n2c1	i	1.2	1.3	3.2	28.6
O=C(c1ccc(C(F)(F)F)cc1)N1CCC(=O)N(C(COCc2ccccc2)Cc2ccccc2)CC1 (centres undefined)	i	4.9	.	-6.0	32.7
CCCN(CC(=O)Nc1ccccc1C)C(=O)c1cccc(S(=O)(=O)N2CCc3ccccc3C2)c1	i	5.5	4.0	0.0	59.2*
NC1=NC(=O)C(c2ccccc2)(c2ccccc2)S1	.	-0.4	.	.	-16.3
Cc1ccc(C(=O)OCC(=O)NCCc2ccccc2)cc1C	.	14.6	15.0	.	15.8
O=C(Nc1ccc(Cl)cc1)Nc1ccc(-c2cnco2)cc1	i	47.0*	3.3	6.4	43.3
Cc1cc(SCC(=O)Nc2cccc(S(=O)(=O)NC3=NCCCCC3)c2)nc2ccccc12	i	10.9	10.5	2.8	49.0*
CC(C)CC(=O)Nc1cccc(NC(=O)c2ccccc2Cl)c1	i	1.1	32.1	92.0*	-0.7
O=C(O)Cn1c2ccccc2c2n[nH]c(=S)nc21	i	4.7	4.3	-1.1	0.9
CCc1ccc(CN(C)C(=O)c2cc(COc3cccc4cnccc34)on2)cc1	i	1.9	24.3	-1.2	50.7*
CO/N=C/c1ccc(N2CCN(C(=O)c3ccc(Cl)cc3Cl)CC2)c([N+](=O)[O-])c1	i	42.6*	-2.9	6.2	70.2*
O=C1C(F)=CC(COC(c2ccccc2)(c2ccccc2)c2ccccc2)OC1n1cc(F)c(=O)[nH]c1=O (centres undefined)	.	8.8	.	.	54.3*
S=C(NCc1ccccc1)Nc1cccc2cnccc12	i	2.8	0.3	0.5	22.8
CC(=O)Nc1ccc(S(=O)(=O)Nc2cccc(-c3nc4ccccc4o3)c2)cc1	+	15.7	12.7	-2.2	34.9
SMILES	Rce1 inhib	TAAR1 ag	VLA-4 inh	Platelet DG rel	TAAR1 antagonist
N/C(=N/OC(=O)c1ccccc1Cl)c1nonc1N	i	2.1	-14.8	54.1*	4.1
CC(=O)OC1=C(O)C(=O)c2ccccc2C1=O	+	.	24.2	-3.6	.
CN1C(=O)CSc2ccc(NC(=O)N3CCOCC3)cc21	i	8.4	3.8	-0.5	7.1
COCc1cn(CC[C@@H]2CC[C@@H](NC(=O)Nc3ccc4c(c3)OCO4)[C@@H](CO)O2)nn1	.	4.8	.	.	-3.3
CC(C)(C)NC(=O)C1CCC(CNS(=O)(=O)c2cccc3nsnc23)CC1 (centres undefined)	i	41.8*	3.0	8.0	75.7*
CC(=O)N(CCc1ccccc1)c1ccc2c(c1)C1CC2CCN1C(=O)OCc1ccccc1 (centres undefined)	.	-0.6	.	.	45.4
CCN(Cc1ccc2c(c1)OCO2)C(=O)CSc1ncnc2sccc12	.	14.7	-5.4	.	-4.9
Clc1ccc(Cn2ncc3c(N4CCN(c5ccccc5)CC4)ncnc32)cc1	.	12.3	.	.	56.6*
Cc1ncoc1C(=O)N1CCCC(N2CCN(c3cccc(C(F)(F)F)c3)CC2)C1 (centres undefined)	i	-0.9	8.8	-3.7	-23.1
c1csc(-c2nc3ccccn3c2NC2CCCCC2)c1	i	4.1	3.6	-6.9	2.0
O=C1N[C@H](Cc2ccccc2)COC(=O)[C@H](Cc2ccc(F)cc2)CC/C=C/C[C@H]1CC(=O)N(CCO)Cc1ccccc1	.	11.3	26.6	.	15.5
CC(C)(C)S(=O)N1Cc2cc(C(=O)NCC(F)(F)F)nc(-c3cccc(-c4cccc(F)c4)c3)c2[C@H]1CCO (some centres undefined)	.	10.1	.	.	62.0*
Cc1ccc(/C=N/NC(=O)c2nn(C)cc2Cl)cc1	i	0.7	12.4	53.2*	5.8
COc1ccc(-c2csc(NC(=O)c3ccccc3S(C)(=O)=O)n2)cc1	i	11.0	-8.3	6.8	22.6
CN(CC(=O)Nc1ccc(F)cc1)C(=O)COC(=O)c1cccc(N(C)C)c1	.	8.5	-6.8	.	-19.0
CCOc1ccc(S(=O)(=O)NCCC(=O)N2CCCN(C)CC2)cc1	i	2.2	12.9	50.6*	-1.4
Cc1ccc2nc3c(c(N)c2c1)CCN3C	+	-0.1	-1.0	7.2	-1.6
Cc1cccc(/C(N)=N/OC(=O)c2ccc3c(c2)OCO3)c1	i	0.9	21.2	64.2*	16.2
NS(=O)(=O)c1cccc(NC(=O)CN2C(=O)C(=O)N(Cc3ccccc3)C2=O)c1	.	2.0	-7.0	.	-13.9
CC(C)(C)S(=O)(=O)N1C[C@H]2CC/C=C\C/C=C\2[C@@H]1CCO	.	0.4	.	.	5.4
COc1ccc(N=C2NC(=O)S/C2=C\c2ccc(N(C)C)cc2)cc1	i	27.1	-57.2	1.3	57.6*
CNc1cncc(-c2ccc(OCCCN(C)C)nc2)n1	.	1.9	.	.	-9.4
Cc1ccccc1C(=O)Oc1cccc(Nc2ncnc3ccccc23)c1	i	14.9	7.5	-5.3	52.8*
COc1cccc2oc3ccc(C#Cc4ccccn4)cc3c(=O)c12	i	7.7	12.4	62.2*	17.2
COc1ccc(N2CCN(S(=O)(=O)c3c(C)nc4sccn4c3=O)CC2)cc1	i	-0.1	-8.5	94.8*	3.0

Screening data from PubChem.
